Experimental data collected from several papers.
Lines come from different studies, so protocols differ.
Target: Mitogen-activated protein kinase 11 (MAPK11, Homo sapiens, UniProt Q15759)
Technique: competition with immobilised ligand

Compound	test	conditions	remaining binding [%]
COc1ccnn2ncc(-c3ccnc(N(C)C)n3)c12	binding	1 µM	92
Cc1cc(C)c(-n2ccn3nc(-c4cccnc4)cc23)cc1NC(=O)c1cc(C#N)cc(S(F)(F)(F)(F)F)c1	cell-free assay	0.1 µM	93.4
O=C(NCCCN1CCOCC1)c1ccc(Nc2ncc(Cl)c(-c3ccc(Cl)s3)n2)cc1	binding	1 µM	98
C[C@@]1(Cc2ccc(C#N)cc2)C(=O)N(c2cc(Cl)cc(Cl)c2)c2ncc(C(=O)NC3(c4nc(C5CCC5)no4)CC3)n21	cell-free assay	1 µM	100
CNC(=O)[C@@H]1CC[C@@H](n2c(-c3ccc4cnccc4c3)nc3ccc(C(=O)NCc4cccc(C(N)=O)c4)cc32)C1	binding	1 µM	100
O=C(c1ccc(Nc2ncc(Cl)c(-c3cc4ccccc4s3)n2)cc1)N1CCC(N2CCCC2)CC1	binding	1 µM	82
CSc1cccnc1N1CCN(Cc2nc3ccccc3[nH]2)CC1	cell-free assay	1 µM	100
C[C@H]1CCN(c2nccc(-c3cnn4ncccc34)n2)C1	binding	1 µM	55
CCN1CCN(Cc2ccc(C(=O)Nc3ccc(C)c(Oc4ccc5c(c4)CC(=O)N5)c3)cc2C(F)(F)F)CC1	binding	1 µM	7
Nc1ncc2c(n1)-c1c([nH]c3ccc(C#CC4CC4)cc13)CCCC2	binding	1 µM	100
NS(=O)(=O)c1cc(NC(=O)C2(c3ccccc3Cl)CC2)ccc1Oc1cccc(Cl)c1	cell-free assay	1 µM	68
CC(C)(C)c1ccc(-c2nc(CBr)nn2-c2cccc(O)c2)cc1	cell-free assay	10 µM	99
O=C(Nc1c[nH]nc1C(=O)NC1CCNCC1)c1cc(F)cc(F)c1	binding	1 µM	97
CN(C)CC#Cc1ccc(OCCCc2sc(N3CCc4cccc(C(=O)Nc5nc6ccccc6s5)c4C3)nc2C(=O)O)c(F)c1	cell-free assay	1 µM	100
Cc1cnn2ncc(-c3ccnc(N(C)C)n3)c2c1	binding	1 µM	100
C=CC(=O)N1CCC(C(=O)NCC(=O)N2CCN(c3nc(-c4cnc(N)nc4C(F)F)nc(N4CCOCC4)n3)CC2)CC1	binding	1 µM	89
CCS(=O)(=O)c1cc2cc(C[C@@](O)(CC(C)(C)c3ccc(F)cc3C(N)=O)C(F)(F)F)[nH]c2cn1	cell-free assay	1 µM	100
C[C@@H]1CN(c2ccc3ncc(-c4ccc5[nH]nc(C6CC6)c5c4)n3n2)C[C@H](C)O1	binding	50 nM	100
CN(C)c1nccc(-c2cnn3ncccc23)n1	binding	1 µM	100
COc1cc(-c2cn(C3CCc4ccccc4N(CC(F)(F)F)C3=O)nn2)ccc1-n1ccc(C)n1 (stereo not shown)	cell-free assay	1 µM	82
c1cnn2ncc(-c3ccnc(N4CCC45COC5)n3)c2c1	binding	1 µM	100
O=C(c1ccc(Nc2ncc(Cl)c(-c3ccc(Cl)s3)n2)cc1)N1CCC(N2CCCC2)CC1	binding	1 µM	73
